Results reported in PubChem BioAssay.
Results filed as inconclusive are left out.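 The calls were made as follows, unless noted: active = inhibition over a set limit, the all-compound mean plus 3 SD, in both replicate runs; inconclusive = over that limit in just one replicate run; inactive = at or under that limit in both runs.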

Legend:
[1] = OD615 S. cerevisiae growth inhibition, permissive medium, pilot counter-assay, permissive growth control for S. cerevisiae lifespan shortening project (AID 705;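 active = growth inhibition above 25% in both replicates, a cutoff set 3 SD above the mean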); details: OD615, 24 h, at 10 µM, active compounds read high
Outline: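 Material: engineered DeaD yeast; compound dosing: one dose 10 µM, DMSO 0.25% final; measure: yeast growth inhibition indicated by reduced 24 h OD615; detection: OD615 turbidity read; incubation: cells pre-grown 4 h, then 24 h compound exposure, 30 °C humidified; medium: permissive synthetic complete medium with raffinose and galactose carbon sources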

[2] = Restrictive medium S. cerevisiae growth inhibition, OD615, pilot screen of yeast lifespan reduction project, restrictive growth control (AID 706;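 active = growth inhibition above a set limit, 3 SD over mean compound inhibition, in both replicates, cut at about 43% in these data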;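 also: modified DeaD lifespan yeast strain shifted to restrictive glucose medium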); details: OD615, 48 h, at 10 µM, active compounds read high
Outline: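 material = engineered S. cerevisiae DeaD strain | medium = glucose-based CSMM-D restrictive medium | times = 4 h pre-incubation, 48 h exposure at 30 °C | technique = OD615 absorbance reading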

[3] = viability gain of MRP-1-high H69AR cells under doxorubicin, pilot screen, MRP-1 activator project, CellTiter-Glo, duplicate (AID 807;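 active = viability increase at or above a cutoff of the median across tested compounds plus 3 SD, cut at about 8.5% in these data, passing the limit was not always enough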;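 also: compound pretreatment 18-22 h then 72 h combined with doxorubicin; 0% = doxorubicin alone and 100% = vehicle without doxorubicin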); details: H69AR viability with doxorubicin, CellTiter-Glo luminescence; at 10 µM; active compounds read high
[4] = growth suppression of beta-catenin knockout HCT116, pilot screen, human colon tumor cells (AID 823;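 active = cell viability at or below a set limit in both duplicate runs, the limit being the all-compound median minus 4 SD, cut at about 23% in these data, passing the limit was not always enough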;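 also: 0% = wells killed by 20 µM Hyamine and 100% = untreated DMSO cell wells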); details: CellTiter-Glo, 60 h, at 10 µM, active compounds read low
[5] = growth suppression of PTEN-deleted HCT116, pilot screen, cell-based, HCT116 clonal line, CellTiter-Glo (AID 824;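 active = viability at or below 27.92% in each of two runs, the all-compound median minus 4 SD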;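 also: 0% = 20 µM Hyamine control and 100% = vehicle cell control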); details: 60 h, at 10 µM, active compounds read low
[6] = inhibitors of the yeast RAM network, pilot screen, dse1pr::URA3 reporter, 5-FOA selection (AID 869);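 also: 0% = DMSO wells with no growth and 100% = 10 µM 1-NA-PP1 with full growth; RAM network block rescues cells from 5-FOA so hits raise OD615 growth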; details: S. cerevisiae dse1pr::URA3 5-FOA growth, OD615, 2 d; at 10 µM; active compounds read high; strain carries analog-sensitive mutant Cbk1 kinase
[7] = RAM signaling pathway blockade in yeast – S. cerevisiae, Pdr1DBD-CYC8 efflux-inhibited sensitized strain, primary screen (AID 1298;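 active = RAM network inhibition above 8.4% in each of two replicates, 3 SD over the compound average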;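 also: 0% = DMSO untreated cells without growth and 100% = 10 µM 1-NA-PP1 full growth; higher means more yeast growth rescued from 5-FOA killing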); details: S. cerevisiae cbk1-as DSE1-URA3 strain, 5-FOA growth OD615, 2 d; at 50 µM; active compounds read high

O=c1c2cc(-c3ccccc3)sc2ncn1/N=C/c1ccco1
inactive: growth inhibition [1] -7.51% | growth inhibition [2] 0.525% | viability increase [3] -2.49% | viability [4] 96.6% | viability [5] 82% | inhibition [6] 1.5% | RAM network inhibition [7] 5.9%

O=C(NCc1cn2ccccc2n1)c1ccc(Br)o1
inactive: growth inhibition [1] -7.75% | growth inhibition [2] -0.96% | viability increase [3] -1.31% | viability [4] 96.5% | viability [5] 92.3% | inhibition [6] 2.42% | RAM network inhibition [7] 3.98%

CCC(=O)Nc1nc2c(OC)ccc(OC)c2s1
inactive: growth inhibition [1] -2.06% | growth inhibition [2] 0.075% | viability increase [3] -2.87% | viability [4] 97.5% | viability [5] 94.5% | inhibition [6] 1.07% | RAM network inhibition [7] 2.34%

Cc1ccc(-c2nc3cnccn3c2Nc2ccccc2)o1
inactive: growth inhibition [1] 0.205% | growth inhibition [2] 14.9% | viability increase [3] -0.77% | viability [4] 91.2% | viability [5] 84.3% | inhibition [6] 0.995% | RAM network inhibition [7] 1.9%

O=C(Nc1sc2c(c1C(=O)NCC1CCCO1)CCCC2)c1cccs1 (stereo unspecified)
inactive: growth inhibition [1] -11.2% | growth inhibition [2] 5.31% | viability increase [3] -3.45% | viability [4] 85.9% | viability [5] 86.6% | inhibition [6] 1% | RAM network inhibition [7] 4.75%

COCc1cc(=O)n2[nH]c(-c3cccc(Br)c3)cc2n1
inactive: growth inhibition [1] -25.1% | growth inhibition [2] -16.1% | viability increase [3] -2.23% | viability [4] 92.9% | viability [5] 86.7% | inhibition [6] 0.76% | RAM network inhibition [7] 5.82%

Cc1cc(Nc2ccc3c(c2)OCCO3)n2nc(C)nc2n1
inactive: growth inhibition [1] -5.2% | growth inhibition [2] 11.4% | viability increase [3] -2.09% | viability [4] 106% | viability [5] 102% | inhibition [6] 2.84% | RAM network inhibition [7] 1.45%

C=CCN(C(=O)CN1CCOCC1)c1nc(C)c(-c2ccccc2)s1
inactive: growth inhibition [1] -16.4% | growth inhibition [2] -12.9% | viability increase [3] -3.35% | viability [4] 91.9% | viability [5] 87.4% | inhibition [6] -0.245% | RAM network inhibition [7] 0.88%

CCN(CC)CC(=O)n1c2c(c3ccccc31)CCCC2
inactive: growth inhibition [1] 4.59% | growth inhibition [2] -2.73% | viability increase [3] -1.1% | viability [4] 94.5% | viability [5] 99.5% | inhibition [6] 0.57% | RAM network inhibition [7] 0.67%

O=C(Cc1cccs1)N1CCN(c2ccccn2)CC1
inactive: growth inhibition [1] -2.47% | growth inhibition [2] -11.1% | viability increase [3] -0.45% | viability [4] 93.5% | viability [5] 98% | inhibition [6] 0.735% | RAM network inhibition [7] 2.55%

Cn1c(=O)n(C)c2cc(CN3C(=O)OC(C)(C)C3(C)O)ccc21 (stereo unspecified)
inactive: growth inhibition [1] 2.22% | growth inhibition [2] 0.365% | viability increase [3] -1.11% | viability [4] 105% | viability [5] 95.2% | inhibition [6] 0.09% | RAM network inhibition [7] 4.45%

Nc1c(C(=O)NCc2ccccc2)nnn1Cc1ccc(F)cc1
inactive: growth inhibition [1] -1.67% | growth inhibition [2] -11.5% | viability increase [3] -0.8% | viability [4] 98.6% | viability [5] 92.1% | inhibition [6] 1.8% | RAM network inhibition [7] 3.21%

CCc1nnc(NC(=O)c2ccc(S(=O)(=O)N(CCOC)CCOC)cc2)s1
inactive: growth inhibition [1] -9.86% | growth inhibition [2] -3% | viability increase [3] 3.39% | viability [4] 115% | viability [5] 107% | inhibition [6] 0.77% | RAM network inhibition [7] 1.29%

c1ccc(Cn2ncc3ccccc32)cc1
inactive: growth inhibition [1] -3.05% | growth inhibition [2] 4.4% | viability increase [3] -1.05% | viability [4] 94.8% | viability [5] 98% | inhibition [6] -0.165% | RAM network inhibition [7] -0.97%

CCOC(=O)Cn1c(=O)oc2cc(S(=O)(=O)Nc3cccc(C)c3)ccc21
inactive: growth inhibition [1] -5.58% | growth inhibition [2] -22.1% | viability increase [3] -0.66% | viability [4] 65.5% | viability [5] 79% | inhibition [6] 1% | RAM network inhibition [7] 2.63%

CCOc1ccc2nc(N3CCC(C(=O)N4CCN(C(=O)c5ccco5)CC4)CC3)sc2c1
inactive: growth inhibition [1] -10.8% | growth inhibition [2] -9.39% | viability increase [3] -4.93% | viability [4] 69.7% | viability [5] 77.7% | inhibition [6] 0.305% | RAM network inhibition [7] 3.91%

COc1ccc(C2c3c(oc4ccc(F)cc4c3=O)C(=O)N2CCN2CCOCC2)cc1OC (stereo unspecified)
inactive: growth inhibition [1] -0.77% | growth inhibition [2] 4.3% | viability increase [3] -1.12% | viability [4] 107% | viability [5] 108% | inhibition [6] 0.315% | RAM network inhibition [7] 2.7%

CCOc1ccc(-c2cc(CCCC(=O)NCc3ccco3)no2)cc1
inactive: growth inhibition [1] -2.19% | growth inhibition [2] -4.02% | viability increase [3] -2.79% | viability [4] 86.5% | viability [5] 88% | inhibition [6] 0.22% | RAM network inhibition [7] 1.77%
